Published values pooled from the literature.
Lines come from different studies, so protocols differ.
Target: Calcium/calmodulin-dependent protein kinase type II subunit beta (CAMK2B, Homo sapiens, UniProt Q13554)

Compound | test | setting | remaining binding
CN(c1ccnc(CNc2nc(Nc3ccc4c(c3)CC(=O)N4)ncc2C(F)(F)F)n1)S(C)(=O)=O | cell-free assay, competition with immobilised ligand | 1 µM | 86%
C[C@@H](c1ccc(-n2cnc3c(N)ncnc32)cc1)N1CCc2nn(C)c(Cc3ccccc3)c2C1=O | binding, competition with immobilised ligand | 0.1 µM | 98%
Cn1nc(C(=O)NCc2ccc(C(=O)O)cc2)cc1-c1ccc2[nH]ccc2c1 | cell-free assay, competition with immobilised ligand | 0.1 µM | 91%
F[C@@H]1CCN(c2nccc(-c3cnn4ncccc34)n2)C1 | binding | 1 µM | 100%
CS(=O)(=O)NCC[C@H](NC(=O)c1cncc2c1cnn2-c1ccc(F)cc1)c1ccnc(S(C)(=O)=O)c1 | cell-free assay, competition with immobilised ligand | 1 µM | 100%
COc1cnc(Nc2cccc(S(N)(=O)=O)c2)nc1N1CCN(c2ccccc2)CC1 | binding, competition with immobilised ligand | 1 µM | 83%
C[C@H]1CCN(c2nccc(-c3cnn4ncccc34)n2)C1 | binding | 1 µM | 80%
FC(F)(F)c1ccc2c(c1)nc(-c1cccnc1)n2C1CC1 | cell-free assay, competition with immobilised ligand | 1 µM | 100%
CCN1CCN(Cc2ccc(C(=O)Nc3ccc(C)c(Oc4ccc5c(c4)CC(=O)N5)c3)cc2C(F)(F)F)CC1 | binding, competition with immobilised ligand | 1 µM | 100%
c1cncc(-c2cccc(Nc3nccc(NC4CCCCC4)n3)c2)c1 | binding, competition with immobilised ligand | 10 µM | 94%
O=C(Nc1c[nH]nc1C(=O)NC1CCNCC1)c1cc(F)cc(F)c1 | binding, competition with immobilised ligand | 1 µM | 100%
N[C@@H]1CCN(c2nccc(-c3cnn4ncccc34)n2)C1 | binding | 1 µM | 100%
COc1cnc(Nc2cccc(S(N)(=O)=O)c2)nc1N1CCN(c2ccccc2)C(=O)C1 | binding, competition with immobilised ligand | 1 µM | 100%
O=C(O)[C@@H]1[C@@H](Cn2nnc3ccccc3c2=O)CC[C@H]1C(=O)c1ccc(OCCC2CCOCC2)cc1 | cell-free assay, competition with immobilised ligand | 1 µM | 100%
CN(CCCC(F)(F)F)c1nccc(-c2cnn3ncccc23)n1 | binding | 1 µM | 100%
O=C(c1ccc(Nc2ncc(Cl)c(-c3cc4ccccc4s3)n2)cc1)N1CCC(N2CCCC2)CC1 | binding, competition with immobilised ligand | 1 µM | 83%
CN(C)c1nccc(-c2cnn3ncccc23)n1 | binding | 1 µM | 65%
O=C(NCCCN1CCOCC1)c1ccc(Nc2nccc(-c3cc4ccccc4s3)n2)cc1 | binding, competition with immobilised ligand | 1 µM | 83%
Cc1cc(NC(=O)c2cccc(S(F)(F)(F)(F)F)c2)cc(-n2ccn3nc(-c4cccnc4)cc23)c1 | cell-free assay, competition with immobilised ligand | 1 µM | 100%
CN(C)c1nccc(-c2cnc3ncccn23)n1 | binding | 1 µM | 89%
O=C(NCCCN1CCOCC1)c1ccc(Nc2ncc(Cl)c(-c3ccc(Cl)s3)n2)cc1 | binding, competition with immobilised ligand | 1 µM | 79%
